Results as given in ChEMBL document CHEMBL1144182, “Antimicrobial and cytotoxic arylazoenamines. Part III: antiviral activity of selected classes of arylazoenamines” (Bioorg Med Chem, 2008).
Activity calls are given as the source filed them. The rule behind the calls is not given here.

Experiments:
[1] = Cytotoxicity against mock-infected human MT4 cells assessed as reduction in cell viability after 96 hrs by MTT assay; assay type: cell-based
In short: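 Exponentially growing MT-4 cells seeded at 1 × 10^5 cells/mL in RPMI-1640 with 10% FCS, penicillin and streptomycin, with or without serial compound dilutions. Incubated at 37 °C, 5% CO2; viability read by MTT after 96 h. CC50 is the concentration reducing mock-infected cell viability by 50%.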

[2] = Cytotoxicity against mock-infected MDBK cells assessed as reduction in cell viability after 96 hrs by MTT assay; assay type: cell-based, Bos taurus; details: cattle
In short: (§1)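 Cytotoxicity run in parallel with the antiviral assays. MDBK seeded at 6 × 10^5 and BHK at 1 × 10^6 cells/mL in maintenance medium with or without serial compound dilutions. Incubated 48–96 h at 37 °C, 5% CO2, then viability read by MTT. CC50 is the concentration reducing mock-infected cell viability by 50%.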

[3] = system: Bovine viral diarrhea virus 1; experiment: Antiviral activity against BVDV infected in MDBK cells assessed as protection against virus-induced cytopathogenicity after 4 days by MTT assay; assay type: functional, organism-based; details: Bovine viral diarrhea virus isolates and strains, 96 h
In short: (§2)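 MDBK (BVDV) or BHK-21 (YFV) cells were seeded at 3 × 10^4 or 5 × 10^4 cells/well respectively and grown overnight to confluent monolayers at 37 °C in 5% CO2. Monolayers were infected at m.o.i. 0.01 in serum-free medium. After 1 h, MEM Earle's with 1% FCS was added, with or without serial compound dilutions. After 3–4 days at 37 °C, viability was read by MTT. EC50 was taken as 50% protection from virus-induced cytopathogenicity.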

[4] = Cytotoxicity against mock-infected BHK cells assessed as reduction in cell viability after 96 hrs by MTT assay; assay type: cell-based, Mesocricetus auratus; details: hamster; in short: as §1
Yellow fever virus = experiment: Antiviral activity against YFV infected in BHK21 cells assessed as protection against virus-induced cytopathogenicity after 4 days by MTT assay; assay type: functional, organism-based; details: BHK-21, 96 h; in short: as §2
[5] = Cytotoxicity against mock-infected african green monkey Vero76 cells assessed as reduction in cell viability after 96 hrs by MTT assay; assay type: cell-based, Vero; details: chlorocebus sabaeus
Coxsackievirus B2 = experiment: Antiviral activity against CVB2 infected in Vero76 cells assessed as reduction in virus plaque formation after 4 days by MTT assay; assay type: functional, organism-based; details: Enterovirus B, Vero 76, 96 h
[6] = system: Respiratory syncytial virus; experiment: Antiviral activity against RSV infected in Vero76 cells assessed as reduction in virus plaque formation after 4 days by MTT assay; assay type: functional, organism-based; details: human respiratory syncytial virus, Vero 76, 96 h
Poliovirus 1 = experiment: Antiviral activity against Sb1 virus infected in Vero76 cells assessed as reduction in virus plaque formation after 4 days by MTT assay; assay type: functional, organism-based; details: Enterovirus C, Sabin, Vero 76, 96 h
[7] = system: Human immunodeficiency virus 1; experiment: Antiviral activity against HIV1 infected in MT4 cells assessed as virus-induced cytopathogenicity after 4 days; assay type: functional, organism-based
Vaccinia virus = experiment: Antiviral activity against VV infected in Vero76 cells assessed as reduction in virus plaque formation after 4 days by MTT assay; assay type: functional, organism-based; details: Orthopoxvirus vaccinia; Vero 76
[8] = system: Vesicular stomatitis virus; experiment: Antiviral activity against VSV infected in Vero76 cells assessed as reduction in virus plaque formation after 4 days by MTT assay; assay type: functional, organism-based; details: Vero 76

| SMILES | CC50 at 96 h [1] [µM] | CC50 at 96 h [2] [µM] | EC50 [3] [µM] | CC50 at 96 h [4] [µM] | EC50 (Yellow fever virus) [µM] | CC50 at 96 h [5] [µM] | EC50 (Coxsackievirus B2) [µM] | EC50 [6] [µM] | EC50 (Poliovirus 1) [µM] | Activity [7] | Activity (Vaccinia virus) | Activity [8] |
| --- | --- | --- | --- | --- | --- | --- | --- | --- | --- | --- | --- | --- |
| Fc1ccccc1N1CCN(/C=C/N=N/c2ccccc2)CC1 | 32 | 10 | > 10 | 62 | > 62 | 34 | 6 | 6 | > 34 | inactive | inactive | inactive |
| CN1CCC/C1=C\N=N\c1c(F)c(F)c(F)c(F)c1F | 8 | > 100 | > 100 | > 100 | > 100 | > 100 | > 100 | 75 | > 100 | inactive | inactive | inactive |
| Clc1ccc(/N=N/C=C/N2CCCC2)cc1 | 61 | 30 | > 30 | > 100 | 46 | 22 | 4 | > 22 | > 22 | inactive | inactive | inactive |
| CN1C=C(/N=N/c2ccc(F)cc2)CCC1 | ≥ 100 | 48 | > 48 | 90 | > 90 | 77 | 53 | 30 | > 77 | inactive | inactive | inactive |
| FC(F)(F)c1cc(/N=N\C2=C3CCCCN3CCC2)ccc1Cl | 19 | 35 | > 35 | 41 | > 41 | > 100 | 64 | > 100 | > 100 | inactive | inactive | inactive |
| COc1ccc(N2CCN(/C=C/N=N/c3ccccc3)CC2)cc1 | 29 | 19 | > 19 | 46 | > 46 | 38 | 5 | 6 | > 38 | inactive | inactive | inactive |
| C(=C\N1CCSCC1)/N=N/c1ccccc1 | 19 | 14 | > 14 | > 100 | > 100 | 30 | 6 | > 30 | > 30 | inactive | inactive | inactive |
| Clc1ccc(/N=N\C2=C3CCCN3CCC2)cc1Cl | 26 | 67 | > 67 | 61 | > 61 | > 100 | 30 | > 100 | 45 | inactive | inactive | inactive |
| CN1C=C(/N=N/c2ccc(Br)c(C(F)(F)F)c2)CCC1 | 50 | > 100 | 40 | > 100 | > 100 | 80 | 40 | > 80 | > 80 | inactive | inactive | inactive |
| CN1CCC/C1=C\N=N\c1cccc([N+](=O)[O-])c1 | 25 | > 100 | 5.5 | > 100 | > 100 | > 100 | > 100 | > 100 | > 100 | inactive | inactive | inactive |
| CN1C=C(/N=N/c2cccc(Cl)c2)CCC1 | > 100 | 87 | 12 | 85 | > 85 | 75 | 34 | 40 | > 75 | inactive | inactive | inactive |
